Screens (PubChem)
Shown are actives, neighbours in structure and some others; about 2.2% of the full set was active somewhere.
Ba/F3 V617F tox: reduce viability of Ba/F3 cells dependent on JAK2V617F | Ba/F3 EpoR-JAK2V617F viability, ATP luminescence | inhibition, % at 5.6 µM | actives 1.1% (n = 220,000);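 active = inhibition above the campaign mean plus 3 SD over all tested compounds, cut at about 24% in these data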;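 also: cytokine-independent growth of Ba/F3 cells driven by EpoR plus mutant JAK2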
BaF3 parental: parental Ba/F3 viability inhibition as JAK2V617F counter-screen; inhibition, % at 5.6 µM; actives 1.1% (n = 220,000); CellTiter-Glo ATP luminescence;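 active = inhibition above a per-campaign cutoff, the mean inhibition of all tested compounds plus 3 SD, cut at about 27% in these data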
IEC-6 tox: IEC-6 cytotoxicity, counter-screen for KLF5 inhibitors | luminescence viability | inhibition, % at 5 µM | actives 0.78% (n = 290,000)
MT stabilizer: stabilizes microtubules in HeLa cells; HeLa tubulin immunostaining HCS, 24 h; share of cells brighter than vehicle mean+2SD; actives 0.83% (n = 200,000); AID 2205; % tubulin-high responders, % at 10 µM;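 active = plate Z-score above 3 for both tubulin-high and condensed-nucleus cell shares, with cell loss under 80%, at 10 µM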;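 also: anti alpha tubulin signal scored within the nucleus-defined area of each cell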
APP transl inh: APP translation inhibition | actives 0.82% (n = 190,000) | AID 1285 | inhibition, % at 2 µM | SH-SY5Y APP 5'UTR-luciferase reporter, luminescence;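 active = inhibition above a set limit, derived from the sample mean plus 3 SD, cut at about 45% in these data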
bCat nuc transl: modulators of beta-catenin nuclear translocation; HeLa beta-catenin nuclear translocation, immunofluorescence imaging; nuclear translocation activity, % at 5 µM; actives 0.3% (n = 190,000); AID 1665;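 active = nuclear translocation activity above 50% at 5 µM, with a well cell count of 50 or more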;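 also: per-cell ratio of nuclear to cytoplasmic median beta-catenin stain intensity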
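Test system: human HeLa cell line; Doses: 5 µM primary, 0.02–20 µM confirmation; Incubation: 24 h compound exposure, 37°C; Detection: beta-catenin immunofluorescence imaging with DAPI; Read-out: beta-catenin nuclear/cytoplasmic ratio, % activation.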
IEC-6 cytotox cf: confirmation of cytotoxic compounds in rat IEC-6 intestinal epithelial cells; IEC-6 rat intestinal epithelial viability, luminescence; shares compounds with IEC-6 tox; actives 63% (n = 1,900); inhibition, % at 5 µM
Of the large screens only hits and unclear results are named; the others gave an inactive call (follow-up assays come after a bar, where shown). Rule as the data show it, unless noted: active = inhibition above about 22%; inactive = the rest.

CCN(CC)c1ccc(/C=C/c2ccc3ccc(OC)cc3[n+]2CC)cc1	IEC-6 tox 48 (no result: Ba/F3 V617F tox, BaF3 parental, MT stabilizer, APP transl inh, bCat nuc transl) | IEC-6 cytotox cf 31
CCOc1c(Cl)cc(C(=O)Nc2ccccc2C(=O)O)cc1Cl	Ba/F3 V617F tox 25, BaF3 parental 27, IEC-6 tox 37 | IEC-6 cytotox cf inactive
CN1/C(=C/C=C(/C#N)C(N)=O)C(C)(C)c2ccccc21	Ba/F3 V617F tox 78, BaF3 parental 62, IEC-6 tox 47, MT stabilizer 20, APP transl inh 68 (no result: bCat nuc transl) | IEC-6 cytotox cf 44
CCOc1ccccc1N(C)C(=O)Cn1ncc2c([nH]c3ccc(C)cc32)c1=O	none (no result: Ba/F3 V617F tox, BaF3 parental, MT stabilizer, APP transl inh, bCat nuc transl)
COc1ccc(/C=C2\CCc3ccccc3C2=O)cc1O	IEC-6 tox 28 (no result: Ba/F3 V617F tox, BaF3 parental, MT stabilizer, APP transl inh, bCat nuc transl) | IEC-6 cytotox cf inactive
CCOC(=O)c1[nH]c(C)c(/C(O)=C2\C(=O)C(=O)N(CCCN3CCOCC3)C2c2cccs2)c1C (centres undefined)	Ba/F3 V617F tox 70, BaF3 parental 72, IEC-6 tox 59 (no result: MT stabilizer, APP transl inh) | IEC-6 cytotox cf inactive
CC1=NN(c2nc3ccccc3[nH]2)C(=O)/C1=C/N(C)C	Ba/F3 V617F tox 58, BaF3 parental 53, IEC-6 tox 40 | IEC-6 cytotox cf 68
COC(=O)c1[nH]c2cccc(OC)c2c1NC(=O)CCN1CCC(C)CC1	none
COc1ccc(NC(=O)c2cc(CC(C)C)nc3ccccc23)cc1	none (no result: Ba/F3 V617F tox, BaF3 parental, MT stabilizer, APP transl inh, bCat nuc transl)
O=C(CN(C(=O)Cn1nnc(-c2ccc(F)cc2)n1)c1ccc(F)cc1)NC1CCCC1	none (no result: Ba/F3 V617F tox, BaF3 parental, MT stabilizer, APP transl inh, bCat nuc transl)
Cc1cccc2cc(C#N)c(SCC(=O)N3CC(=O)Nc4ccccc43)nc12	Ba/F3 V617F tox 85, BaF3 parental 89, IEC-6 tox 93, APP transl inh 96 | IEC-6 cytotox cf 74
CCOC(=O)c1[nH]c(C)c(C(=O)N2CCc3ccccc32)c1C	Ba/F3 V617F tox 81, BaF3 parental 85, IEC-6 tox 92, MT stabilizer 29, APP transl inh 96, bCat nuc transl 83 | IEC-6 cytotox cf 55
Cc1cccnc1NC(=O)CCNC(=O)c1ccccc1Cl	none (no result: Ba/F3 V617F tox, BaF3 parental, MT stabilizer, APP transl inh, bCat nuc transl)
Cc1cc(NC(=O)CSc2nnc(-c3ccccc3)o2)no1	IEC-6 tox 29 | IEC-6 cytotox cf inactive
COc1cc2ncnc(NCc3ccccc3C)c2cc1OC	IEC-6 tox 25 | IEC-6 cytotox cf 36
Cc1oc2cc3oc(=O)c(CCC(=O)NCCCN4CCOCC4)c(C)c3cc2c1C	none (no result: Ba/F3 V617F tox, BaF3 parental, MT stabilizer, APP transl inh, bCat nuc transl)
Cc1cc(NC(=O)CSc2nc3c(C)cccc3cc2C#N)no1	IEC-6 tox 23 (no result: Ba/F3 V617F tox, BaF3 parental, MT stabilizer, APP transl inh, bCat nuc transl) | IEC-6 cytotox cf inactive
CC[n+]1ccc(/C=C/c2ccc(N(C)C)cc2)c2ccccc21	Ba/F3 V617F tox 101, BaF3 parental 101, IEC-6 tox 48 | IEC-6 cytotox cf 74
COc1cc2ncnc(Nc3cccc(Cl)c3)c2cc1OC	none (no result: MT stabilizer, APP transl inh)
Cc1oc2cc(Br)c(O)c(Br)c2c1-c1ccccc1	none (no result: Ba/F3 V617F tox, BaF3 parental, MT stabilizer, APP transl inh, bCat nuc transl)
O=C(CSc1ncnc2nc[nH]c12)c1ccccc1	none
CCOc1ccc(S(=O)(=O)n2cc(F)c(=O)[nH]c2=O)cc1	Ba/F3 V617F tox 44, BaF3 parental 60, IEC-6 tox 86 | IEC-6 cytotox cf inactive
COCCN(C(=S)Nc1c(C)cccc1C)C(C)c1ccco1 (centres undefined)	none (no result: MT stabilizer, APP transl inh)
O=C(O)C1OC(Oc2cc3oc(-c4ccccc4)cc(=O)c3c(O)c2O)C(O)C(O)C1O (centres undefined)	none (no result: bCat nuc transl)
O=c1c2ccccc2nc(SCCN2CCCCC2)n1CCc1ccccc1	IEC-6 tox 22 | IEC-6 cytotox cf inactive
CC1Cc2ccccc2N1C(=O)CN1C(=O)C(=O)N(Cc2ccccc2)C1=O (centres undefined)	none (no result: bCat nuc transl)
COC(=O)Cc1c(C)c2ccc(OCc3nn[nH]n3)c(C)c2oc1=O	none
O=C1N(c2ccccc2)C[C@@H]2C[C@@H](c3cccs3)N3CCC[C@@]123	none
CCOc1ccc(S(=O)(=O)n2cc(F)c(=O)[nH]c2=O)cc1[N+](=O)[O-]	IEC-6 tox 55 (no result: Ba/F3 V617F tox, BaF3 parental, MT stabilizer, APP transl inh, bCat nuc transl) | IEC-6 cytotox cf inactive
CC[n+]1ccccc1/C=C/c1ccc(N(C)C)cc1	Ba/F3 V617F tox 99, BaF3 parental 76, IEC-6 tox 22 | IEC-6 cytotox cf 23
CCOC(=O)c1[nH]c(C)c(C(=O)OCc2ccccc2F)c1C	IEC-6 tox 51 (no result: Ba/F3 V617F tox, BaF3 parental, MT stabilizer, APP transl inh, bCat nuc transl) | IEC-6 cytotox cf 38
CCOC(=O)c1c(N)sc(C(=O)OC)c1C	none
CN(C)S(=O)(=O)c1cccc(CNCC2COc3ccccc3O2)c1 (centres undefined)	none (no result: Ba/F3 V617F tox, BaF3 parental, MT stabilizer, APP transl inh, bCat nuc transl)
